Reference: publication PMC6338520 (Cell chemical biology, 2018)

Assays:
mouse liver lysates = assay: Substrate hydrolysis in mouse liver homogenate with or without Palmostatin B; type: biochemical; details: lysate 20 μg; for substrate processing by mouse liver lysates: substrate 5 μM
Procedure, shortened: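 Liver from 14-week-old virgin female C57BL/6 mice, washed twice in cold PBS, minced, sonicated in cold PBS, clarified, protein quantified by BCA. Homogenate (20 μg) preincubated with DMSO or Palmostatin B (10 μM) for 30 min on ice, then fluorogenic thioester substrate or colorimetric esterase substrate 4-NPO added (5 μM). Hydrolysis plotted.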

PC3 cell lysate = assay: QStE hydrolysis in PC3 cell lysate with inhibitors; type: biochemical, human; details: lysate 20 μg, inhibitor 10 μM, 30 min on ice, QStE 5 μM; three replicates
T. gondii lysates = assay: In situ depalmitoylase activity in T. gondii lysates; type: biochemical, Toxoplasma gondii; details: ASC20KRNT 2.5 μM, Ku80 T. gondii lysate 5 μg, inhibitor 10 μM
phospholipase A2 (PLA2) = phospholipase A2 (PLA2) (Sus scrofa, UniProt P00592); assay: QStE hydrolysis by recombinant PLA2; type: biochemical; details: QStE 10 μM, PLA2 500 nM
[1] = target: T1, monoacylglycerol lipase (MGLL) (Homo sapiens, UniProt Q99685); assay: QStE hydrolysis by recombinant MGLL; type: biochemical; details: QStE 10 μM, MGLL 500 nM
T1 sequence (Q99685 1-303): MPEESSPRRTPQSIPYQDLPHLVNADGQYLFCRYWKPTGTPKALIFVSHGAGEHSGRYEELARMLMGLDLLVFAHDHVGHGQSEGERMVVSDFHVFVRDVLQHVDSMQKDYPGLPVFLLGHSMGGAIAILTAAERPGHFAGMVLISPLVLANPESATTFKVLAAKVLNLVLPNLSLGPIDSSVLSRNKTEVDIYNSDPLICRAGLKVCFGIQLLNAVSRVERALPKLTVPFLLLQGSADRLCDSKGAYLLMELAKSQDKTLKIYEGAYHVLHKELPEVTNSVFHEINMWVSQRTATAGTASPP

HsAPT1 = HsAPT1 (Homo sapiens, UniProt O75608); assay: Steady-state kinetics of fluorogenic substrate hydrolysis by recombinant HsAPT1; type: biochemical; details: QStE 10 μM, HsAPT1 50 nM
[2] = test system: HsAPT1, HsAPT2 and TgPPT1; assay: Steady-state kinetics, statement made for all three depalmitoylases together; type: biochemical; details: all three enzymes
[3] = Solubility of the quenched substrates in buffer; type: physicochemical; details: method not described
TgPPT1 = TgPPT1 (Toxoplasma gondii, UniProt S4UG63); assay: Steady-state kinetics of fluorogenic substrate hydrolysis by recombinant TgPPT1; type: biochemical; details: QStE 10 μM, TgPPT1 100 nM

phospholipase A2 (PLA2), sequence (P00592 23-146): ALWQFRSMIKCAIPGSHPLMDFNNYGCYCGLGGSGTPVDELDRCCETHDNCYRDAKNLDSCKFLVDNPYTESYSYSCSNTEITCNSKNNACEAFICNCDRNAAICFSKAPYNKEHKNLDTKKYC
HsAPT1, sequence (O75608 whole entry): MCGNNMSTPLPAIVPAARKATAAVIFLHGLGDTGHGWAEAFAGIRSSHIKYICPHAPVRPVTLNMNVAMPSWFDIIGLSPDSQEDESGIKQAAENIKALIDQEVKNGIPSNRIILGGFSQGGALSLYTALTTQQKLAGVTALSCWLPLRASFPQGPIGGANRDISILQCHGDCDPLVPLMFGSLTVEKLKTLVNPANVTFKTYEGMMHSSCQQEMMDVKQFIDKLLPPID

## CCCCCCCC(=O)Oc1ccc([N+](=O)[O-])cc1 [4-NPO, 4-nitrophenyl octanoate]
Mouse liver lysates
  substrate processing by mouse liver lysates: more effectively processed

## CCCCCCCCCCCCCCCCS(=O)(=O)F [HDSF, hexadecylsulfonyl fluoride]
PC3 cell lysate
  effect of inhibitor on QStE processing in PC3 cell lysate: only minor reductions

## O=C(CN1CCN(C(=O)c2ccco2)CC1)Nc1cc(C(F)(F)F)ccc1Cl [ML348]
PC3 cell lysate
  effect of inhibitor on QStE processing in PC3 cell lysate: only minor reductions

## COc1ccc(N2CCN(C(=O)c3cc4c(s3)-c3ccccc3S(=O)(=O)C4)CC2)cc1 [ML349]
PC3 cell lysate
  effect of inhibitor on QStE processing in PC3 cell lysate: only minor reductions

## O=S(=O)(F)Cc1ccccc1 [PMSF, phenylmethylsulfonyl fluoride]
PC3 cell lysate
  effect of inhibitor on QStE processing in PC3 cell lysate: did not reduce

## CCCCCCCCCC[C@@H]1C(=O)O[C@H]1CCc1ccc(OC)c(OC)c1 [PalmB, Palmostatin B]
T. gondii lysates
  effect of inhibitor on activity in T. gondii lysate: completely abolished
Mouse liver lysates; inhibitor 10 μM, 30 min on ice, 4-NPO 5 μM
  effect of inhibitor on 4-NPO processing in mouse liver lysates: only slightly reduced
Mouse liver lysates; inhibitor 10 μM, 30 min on ice, QStE 5 μM
  effect of inhibitor on QStE processing in mouse liver lysates: completely blocked
PC3 cell lysate
  effect of inhibitor on QStE processing in PC3 cell lysate: completely block

## CN(C)c1ccc(/N=N/c2ccc(C(=O)NCCCn3cc(CCCCCCCCCCCCCCCC(=O)SC[C@H](NC(=O)c4cc5ccc(O)cc5oc4=O)C(=O)N4CCOCC4)nn3)cc2)cc1 [QStE, (R)-S-(2-(7-hydroxy-2-oxo-2H-chromene-3-carboxamido)-3-morpholino-3-oxopropyl) (E)-16-(1-(3-(4-((4-(dimethylamino)phenyl)diazenyl)benzamido)propyl)-1H-1,2,3-triazol-4-yl)hexadecanethioate]
Phospholipase A2 (PLA2)
  QStE hydrolysis by PLA2: not hydrolyzed
[1]
  QStE hydrolysis by MGLL: not hydrolyzed
HsAPT1
  QStE hydrolysis by APT1, specificity panel: readily hydrolyzed
Mouse liver lysates
  substrate processing by mouse liver lysates: robust processing
[2]
  catalytic efficiency for QStE compared to QSE, times greater: 10-30 times
[3]; aqueous buffer
  soluble in aqueous buffer at concentrations up to: up to 100 μM
[3]; buffer with CHAPS, 10 mM
  soluble in detergent supplemented buffer at concentrations up to: up to 500 μM
TgPPT1
  QStE hydrolysis by TgPPT1, specificity panel: readily hydrolyzed
